Assays:
Glucagon receptor = Glucagon receptor (Homo sapiens, UniProt P47871); assay: In vitro binding affinity for recombinant human glucagon receptor (hGGR) in BHK cells; type: cell-based
Summary of the method: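 Membranes (4 µg) from BHK cells expressing the cloned human glucagon receptor. Compounds were diluted in DMSO, and a glucagon standard curve was run. IC50 given as mean ± SD, n = 3.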

[1] = Turnover in rat liver microsomes; type: ADME, Microsome
Summary of the method: (§1)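 Rat liver microsomes (0.331 mg/mL protein) with 10 µM compound, 1 mM UDP-GA and 1 mM NADPH in KH2PO4 buffer, pH 7.4, at 37 °C. Sampled at 0-30 min (n = 3), stopped with MeCN. Rate was taken from parent disappearance by LC-MS.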

Rattus norvegicus = species: Rattus norvegicus; assay: In vitro metabolic turnover in rat liver microsomes was determined; type: functional; conditions: Microsome; summary of the method: as §1

Glucagon receptor, sequence (P47871 whole entry): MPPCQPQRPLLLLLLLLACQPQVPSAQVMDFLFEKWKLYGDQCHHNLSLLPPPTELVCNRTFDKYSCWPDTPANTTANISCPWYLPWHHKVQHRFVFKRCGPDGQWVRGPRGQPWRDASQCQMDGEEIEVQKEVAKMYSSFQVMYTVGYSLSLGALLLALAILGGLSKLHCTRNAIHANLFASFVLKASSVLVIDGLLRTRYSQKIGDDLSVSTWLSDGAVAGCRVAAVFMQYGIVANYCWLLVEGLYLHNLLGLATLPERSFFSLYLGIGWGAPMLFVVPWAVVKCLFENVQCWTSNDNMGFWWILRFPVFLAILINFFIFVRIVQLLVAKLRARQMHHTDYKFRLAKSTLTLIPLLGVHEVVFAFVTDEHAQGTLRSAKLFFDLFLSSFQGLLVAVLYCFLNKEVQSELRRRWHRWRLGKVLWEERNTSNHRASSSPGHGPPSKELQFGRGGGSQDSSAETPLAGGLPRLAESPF

Row | SMILES | IC50 (Glucagon receptor) [nM] | Metabolism [1] [pmol/min/mg] | Metabolism (pM min-1 mg-1) (Rattus norvegicus)
1 | O=C(N/N=C/c1ccc(O)c2ccccc12)c1ccc(O)c(Cl)c1 | 203 | – | –
2 | NC(=O)[C@H](Cc1ccccc1)NCc1ccc(/C=N/NC(=O)c2ccc(O)c(Cl)c2)c2ccccc12 | 61.8 | 178 | –
3 | CN1CCN(C(=O)Cc2ccc(/C=N/NC(=O)c3ccc(O)c(Cl)c3)c3ccccc23)CC1 | 268 | 283 | –
4 | CCN(CC)C(=O)COc1ccc(/C=N/NC(=O)c2ccc(O)c(Cl)c2)c2ccccc12 | 49.7 | 302 | –
5 | O=C(N/N=C/c1cn(Cc2ccccc2)c2ccccc12)c1ccc(O)c(Cl)c1 | 615 | – | –
6 | COc1cc(NC(=O)Cc2cccc(C(F)(F)F)c2)ccc1/C=N/NC(=O)c1ccc(O)c(C#N)c1 | 47.8 | 51 | –
7 | O=C(N/N=C/c1ccc2c(ccn2Cc2ccc(OC(F)(F)F)cc2)c1)c1ccc(O)c(Cl)c1 | 286 | – | –
8 | N#Cc1cc(C(=O)N/N=C/c2ccc(OCC(=O)N3CC=C(c4ccc(Br)cc4)CC3)c3ccccc23)ccc1O | 6.1 | 50 | –
9 | O=C(N/N=C/c1cccc2c(CO)cccc12)c1ccc(O)c(Cl)c1 | 200 | 225 | –
10 | O=C(COc1ccc(/C=N/NC(=O)c2ccc(O)c(Cl)c2)c2ccccc12)NC1CCN(Cc2ccccc2)C1 (centres undefined) | 89.3 | 187 | –
11 | COc1cc(NC(=O)CCc2ccc(C(F)(F)F)cc2)ccc1/C=N/NC(=O)c1ccc(O)c(Cl)c1.O | 21.2 | 107 | –
12 | CC(C)c1ccc(Cn2ccc3c(/C=N/NC(=O)c4ccc(O)c(Cl)c4)cccc32)cc1 | 23 | 48 | –
13 | O=C(N/N=C/c1ccc(OCCNCc2ccc(Cl)c(Cl)c2)c2ccccc12)c1ccc(O)c(Cl)c1 | 14.7 | – | –
14 | COc1cc(NC(=O)CCc2ccc(C(F)(F)F)cc2)ccc1/C=N/NC(=O)c1ccc(O)c(Cl)c1 | 33.5 | – | –
15 | Cc1cc(C)c(C)c(Cn2ccc3c(/C=N/NC(=O)c4ccc(O)c(Cl)c4)cccc32)c1C | 5.3 | 105 | –
16 | Cc1cc(C)c(Cn2ccc3c(/C=N/NC(=O)c4ccc(O)c(Cl)c4)cccc32)c(C)c1 | 5.8 | – | –
17 | CCN(CC)C(=O)Cc1ccc(/C=N/NC(=O)c2ccc(O)c(Cl)c2)c2ccccc12 | 22.6 | 323 | –
18 | CCN(CC)C(=O)c1ccc(/C=N/NC(=O)c2ccc(O)c(Cl)c2)c2ccccc12 | 35.4 | 124 | –
19 | O=C(N/N=C/c1cccc2c1ccn2Cc1ccc(OC(F)(F)F)cc1)c1ccc(O)c(Cl)c1 | 22.9 | – | –
20 | CC(C)S(=O)(=O)Cc1ccc(/C=N/NC(=O)c2ccc(O)c(C#N)c2)c2ccccc12 | 163 | 31 | –
21 | O=C(N/N=C/c1ccc(CN2CCN(Cc3ccc(Cl)cc3)CC2)c2ccccc12)c1ccc(O)c(Cl)c1 | 96.7 | 51 | –
22 | O=C(N/N=C/c1ccc(OCC(=O)N2CC=C(c3ccc(Br)cc3)CC2)c2ccccc12)c1ccc(O)c(Cl)c1 | 6.6 | 44 | –
23 | O=C(N/N=C/c1cccc2c1ccn2Cc1ccc(C(F)(F)F)cc1)c1ccc(O)c(Cl)c1 | 33.8 | 116 | –
24 | O=C(N/N=C/c1cccc2c(OCc3ccc(OC(F)(F)F)cc3)cccc12)c1ccc(O)c(Cl)c1 | 12.9 | – | –

Row | SMILES | IC50 (Glucagon receptor) [nM] | Metabolism [1] [pmol/min/mg] | Metabolism (pM min-1 mg-1) (Rattus norvegicus)
25 | CC1CCCCN1C(=O)Cc1ccc(/C=N/NC(=O)c2ccc(O)c(Cl)c2)c2ccccc12 (centres undefined) | 8.3 | 267 | –
26 | O=C(N/N=C/c1ccc(CO)c2ccccc12)c1ccc(O)c(F)c1 | 29.4 | 89 | –
27 | O=C(N/N=C/c1ccc(OCCNCc2ccccc2OC(F)(F)F)c2ccccc12)c1ccc(O)c(Cl)c1 | 54.3 | 233 | –
28 | O=C(N/N=C/c1ccc(CC(=O)N2CCN(Cc3ccccc3)CC2)c2ccccc12)c1ccc(O)c(Cl)c1 | 9.2 | 359 | –
29 | N#Cc1cc(C(=O)N/N=C/c2cn(C(=O)CC3CCCC3)c3ccccc23)ccc1O | 6.4 | 136 | –
30 | COc1cc(NC(=O)Cc2ccc(Cl)cc2)ccc1/C=N/NC(=O)c1ccc(O)c(C#N)c1 | 28.7 | – | –
31 | N#Cc1cc(C(=O)N/N=C/c2ccc(CO)c3ccccc23)ccc1O | 29.8 | 37 | –
32 | CC(C)S(=O)(=O)c1ccc(/C=N/NC(=O)c2ccc(O)c(Cl)c2)c2ccccc12 | 357 | 110 | –
33 | O=C(N/N=C/c1ccc(OCCNCCc2ccc(Br)cc2)c2ccccc12)c1ccc(O)c(Cl)c1 | 19.7 | 250 | –
34 | O=C(N/N=C/c1ccc(CC(=O)N2CCN(c3ccc(F)cc3)CC2)c2ccccc12)c1ccc(O)c(Cl)c1 | 12.3 | 160 | –
35 | O=C(N/N=C/c1ccc(CO)c2ccccc12)c1ccc(O)c(Cl)c1 | 41.1 | 75 | –
36 | CN(C)CCN(C)C(=O)Cc1ccc(/C=N/NC(=O)c2ccc(O)c(Cl)c2)c2ccccc12 | 441 | – | –
37 | O=C(N/N=C/c1ccc(CC(=O)N2CCN(c3ccccc3F)CC2)c2ccccc12)c1ccc(O)c(Cl)c1 | 7.9 | 178 | –
38 | CN(C)c1ccc(C(=O)n2cc(/C=N/NC(=O)c3ccc(O)c(C#N)c3)c3ccccc32)cc1 | 19.1 | 606 | –
39 | O=C(N/N=C/c1ccc(C(=O)N2CCN(Cc3ccc(Cl)cc3)CC2)c2ccccc12)c1ccc(O)c(Cl)c1 | 11.3 | 77 | –
40 | CCN(CC)C(=O)Cc1ccc(/C=N/NC(=O)c2ccc(O)c(C#N)c2)c2ccccc12 | 16.5 | 130 | –
41 | O=C(N/N=C/c1ccc(OCCNCc2ccc(OC(F)(F)F)cc2)c2ccccc12)c1ccc(O)c(Cl)c1 | 27.7 | 167 | –
42 | CC1CCCCN1C(=O)Cc1ccc(/C=N/NC(=O)c2ccc(O)c(C#N)c2)c2ccccc12 (centres undefined) | 11.6 | 65 | –
43 | COCc1ccc(/C=N/NC(=O)c2ccc(O)c(Cl)c2)c2ccccc12 | 75.5 | – | –
44 | COc1cc(NC(=O)CSc2ccc(OC(F)(F)F)cc2)ccc1/C=N/NC(=O)c1ccc(O)c(Cl)c1 | 14.5 | 23 | –
45 | O=C(COc1ccc(/C=N/NC(=O)c2ccc(O)c(Cl)c2)c2ccccc12)Nc1ccc(Cl)cc1 | 51.7 | – | –
46 | COc1cc(/C=N/NC(=O)c2ccc(O)c(Cl)c2)ccc1NC(=O)COc1ccc(OC(F)(F)F)cc1 | 73 | 136 | –
47 | N#Cc1cc(C(=O)N/N=C/c2ccc(N(C(=O)C3CCCC3)C(=O)C3CCCC3)c3ccccc23)ccc1O | 2.8 | 250 | –
48 | COc1cc(NC(=O)CCc2ccc(C(F)(F)F)cc2)ccc1/C=N/NC(=O)c1ccc(O)c(C#N)c1 | 15.7 | – | –

Row | SMILES | IC50 (Glucagon receptor) [nM] | Metabolism [1] [pmol/min/mg] | Metabolism (pM min-1 mg-1) (Rattus norvegicus)
49 | COc1ccc2oc(C(=O)Nc3ccc(/C=N/NC(=O)c4ccc(O)c(Cl)c4)c(OC)c3)cc2c1 | 90.6 | 31 | –
50 | N#Cc1cc(C(=O)N/N=C/c2cccc3c2ccn3Cc2ccc(C(F)(F)F)cc2)ccc1O | 22.3 | 59 | –
51 | COc1cc(OCCN2CCc3ccccc3C2)ccc1/C=N/NC(=O)c1ccc(O)c(Cl)c1 | 120 | 322 | –
52 | COc1cc(/C=N/NC(=O)c2ccc(O)c(Cl)c2)ccc1NC(=O)Cc1csc2ccccc12 | 63.2 | 74 | –
53 | COc1cc(/C=N/NC(=O)c2ccc(O)c(Cl)c2)cc(Cl)c1OCCN1CCc2ccccc2C1 | 485 | – | –
54 | O=C(N/N=C/c1ccc(OCC(=O)N2CCC(O)(c3ccc(Br)cc3)CC2)c2ccccc12)c1ccc(O)c(Cl)c1 | 11.4 | – | –
55 | O=C(N/N=C/c1ccc(C(=O)NCCc2ccc(Cl)cc2)c2ccccc12)c1ccc(O)c(Cl)c1 | 5.9 | 32 | –
56 | CN(C)CCN(Cc1ccccc1)C(=O)Cc1ccc(/C=N/NC(=O)c2ccc(O)c(C#N)c2)c2ccccc12 | 10.4 | 240 | –
57 | O=C(N/N=C/c1cn(Cc2ccc(OC(F)F)cc2)c2ccccc12)c1ccc(O)c(Cl)c1 | 305 | – | –
58 | O=C(N/N=C/c1ccc(NC(=O)C2CCCC2)c2ccccc12)c1ccc(O)c(Cl)c1 | 38.8 | 134 | –
59 | CC(C)CS(=O)(=O)c1ccc(/C=N/NC(=O)c2ccc(O)c(Cl)c2)c2ccccc12 | 181 | 110 | –
60 | O=C(N/N=C/c1ccc(OCC(=O)N2CCc3ccccc3C2)c2ccccc12)c1ccc(O)c(Cl)c1 | 13.8 | 254 | –
61 | CCN(CC)C(=O)Cn1ccc2c(/C=N/NC(=O)c3ccc(O)c(Cl)c3)cccc21 | 2540 | 165 | –
62 | O=C(N/N=C/c1ccc(CC(=O)N2CCN(Cc3ccc(Cl)cc3)CC2)c2ccccc12)c1ccc(O)c(Cl)c1 | 4.6 | 101 | –
63 | CCC1CCCCN1C(=O)Cc1ccc(/C=N/NC(=O)c2ccc(O)c(Cl)c2)c2ccccc12 (centres undefined) | 7.4 | 279 | –
64 | O=C(N/N=C/c1ccc(N(C(=O)C2CCCC2)C(=O)C2CCCC2)c2ccccc12)c1ccc(O)c(Cl)c1 | 3.4 | – | –
65 | O=C(N/N=C/c1ccc(CS(=O)(=O)Cc2ccc(OC(F)(F)F)cc2)c2ccccc12)c1ccc(O)c(Cl)c1 | 6.8 | 14 | –
66 | O=C(N/N=C/c1cccc2c1ccn2Cc1ccc(Cl)c(Cl)c1)c1ccc(O)c(Cl)c1 | 27.5 | 190 | –
67 | CN(C)CCN(Cc1ccccc1)C(=O)Cc1ccc(/C=N/NC(=O)c2ccc(O)c(Cl)c2)c2ccccc12 | 6.2 | – | –
68 | O=C(N/N=C/c1ccc(CS(=O)(=O)C2CCCC2)c2ccccc12)c1ccc(O)c(Cl)c1 | 221 | – | –
69 | COc1cc(OCCNCc2ccc(C(F)(F)F)cc2)ccc1/C=N/NC(=O)c1ccc(O)c(Cl)c1 | 133 | – | –
70 | N#Cc1cc(C(=O)N/N=C/c2ccc(C(=O)N3CCN(Cc4ccc(Cl)cc4)CC3)c3ccccc23)ccc1O | 4.9 | 53 | –
71 | O=C(N/N=C/c1ccc(CO)c2ccccc12)c1ccc(O)c(Cl)c1Cl | 53.8 | – | 103
72 | CC(C)(C)C(=O)Nc1ccc(/C=N/NC(=O)c2ccc(O)c(Cl)c2)c2ccccc12 | 33 | 45 | –
